Assay results taken from ChEMBL document CHEMBL1136250, “N1-benzenesulfonylgramine and N1-benzenesulfonylskatole: novel 5-HT6 receptor ligand templates” (Bioorg Med Chem Lett, 2003).

Test system: not listed separately
Experiment: pA2 value was determined
Details: not given
Work on Cc1cn(S(=O)(=O)c2ccc(N)cc2)c2ccccc12 yielded a pA2 of 7.

Test system: HEK293
Experiment: Inhibition of 5-HT stimulated cAMP production in HEK-5-HT6 cells
Assay type: functional, cell-based
Details: Homo sapiens
Summary of the method: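 HEK cells expressing 5-HT6 receptors; the compound was tested alone for agonist-induced cAMP production, and against 5-HT-stimulated cAMP production. IC50 was calculated for inhibition of the 5-HT-stimulated cAMP response.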
For Cc1cn(S(=O)(=O)c2ccc(N)cc2)c2ccccc12, the IC50 was 320 nM. For CN(C)Cc1cn(S(=O)(=O)c2ccccc2)c2ccccc12, the IC50 was 880 nM.

Molecular target: 5-hydroxytryptamine receptor 6 (Homo sapiens, UniProt P50406)
Sequence (P50406 whole entry): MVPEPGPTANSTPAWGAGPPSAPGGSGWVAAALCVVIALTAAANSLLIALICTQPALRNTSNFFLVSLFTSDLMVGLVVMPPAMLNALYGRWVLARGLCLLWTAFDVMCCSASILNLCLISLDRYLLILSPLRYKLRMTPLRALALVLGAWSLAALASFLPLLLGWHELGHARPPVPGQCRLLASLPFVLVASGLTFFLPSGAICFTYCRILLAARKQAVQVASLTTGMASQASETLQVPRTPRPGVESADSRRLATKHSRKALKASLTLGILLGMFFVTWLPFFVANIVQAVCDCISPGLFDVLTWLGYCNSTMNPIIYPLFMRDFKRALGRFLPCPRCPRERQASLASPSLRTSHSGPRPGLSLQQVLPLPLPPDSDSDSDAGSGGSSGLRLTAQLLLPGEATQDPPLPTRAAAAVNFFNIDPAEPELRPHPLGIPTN
Experiment: Binding affinity towards human 5-hydroxytryptamine 6 receptor
Details: not given
Summary of the method: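 Competition binding with [3H]LSD (1 nM final), 90 min at room temperature in 50 mM Tris–Cl, 10 mM MgCl2, 0.1 mM EDTA, pH 7.40; clozapine defines non-specific binding. Test agent 1–10,000 nM; Ki by LIGAND fitting, triplicate determinations.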
Molecule CCN(CC)CCc1cn(S(=O)(=O)c2ccccc2)c2ccc(OC)cc12 has a Ki of 6.2 nM. CCN(CC)CCc1cn(S(=O)(=O)c2ccc(N)cc2)c2ccc(OC)cc12 showed a Ki of 0.6 nM. In the case of COc1ccc2c(c1)c(CCN(C)Cc1ccccc1)cn2S(=O)(=O)c1ccc(N)cc1, the Ki is reported as 3 nM. In the case of CN(C)CCc1cn(S(=O)(=O)c2ccccc2)c2ccc(O)cc12, the Ki is reported as 28 nM. In the case of CC(=O)Nc1ccc(S(=O)(=O)n2cc(CCN(C)C)c3ccccc32)cc1, the Ki is reported as 27 nM. COc1ccc2c(c1)c(CCN(C)Cc1ccccc1)cn2S(=O)(=O)c1ccccc1 showed a Ki of 43 nM. COc1ccc2c(c1)c(CCN(C)C)cn2S(=O)(=O)c1ccc(NC(C)=O)cc1 gave a Ki of 34 nM. In the case of CCN(CC)CCc1cn(S(=O)(=O)c2ccc(N)cc2)c2ccccc12, the Ki is reported as 0.6 nM. Work on CNCCc1cn(S(=O)(=O)c2ccccc2)c2ccc(OC)cc12 yielded a Ki of 23 nM. Molecule CCN(CC)CCc1cn(S(=O)(=O)c2ccc(NC(C)=O)cc2)c2ccc(OC)cc12 has a Ki of 230 nM. CCN(CC)CCc1cn(S(=O)(=O)c2ccc(NC(C)=O)cc2)c2ccccc12 gave a Ki of 90 nM.
